Assay outcomes: PubChem BioAssay, Johns Hopkins Ion Channel Center
TRPC4 inh: inhibitors of mouse TRPC4 channel, primary screen, Fluo4 calcium, HEK293 TRPC4beta/mu-opioid cells. Short transient receptor potential channel 4 (Mus musculus), Q9QUQ5. DAMGO-evoked Fluo4 calcium flux; active compounds read low. B-score at 10 µM. 300,000 tested, 0.39% active. AID 2247, 2010;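 active means B-score over 3 SD under the library average, no early fluorescence shift, positive overall ratio signal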
Target sequence (Q9QUQ5 whole entry, looked up): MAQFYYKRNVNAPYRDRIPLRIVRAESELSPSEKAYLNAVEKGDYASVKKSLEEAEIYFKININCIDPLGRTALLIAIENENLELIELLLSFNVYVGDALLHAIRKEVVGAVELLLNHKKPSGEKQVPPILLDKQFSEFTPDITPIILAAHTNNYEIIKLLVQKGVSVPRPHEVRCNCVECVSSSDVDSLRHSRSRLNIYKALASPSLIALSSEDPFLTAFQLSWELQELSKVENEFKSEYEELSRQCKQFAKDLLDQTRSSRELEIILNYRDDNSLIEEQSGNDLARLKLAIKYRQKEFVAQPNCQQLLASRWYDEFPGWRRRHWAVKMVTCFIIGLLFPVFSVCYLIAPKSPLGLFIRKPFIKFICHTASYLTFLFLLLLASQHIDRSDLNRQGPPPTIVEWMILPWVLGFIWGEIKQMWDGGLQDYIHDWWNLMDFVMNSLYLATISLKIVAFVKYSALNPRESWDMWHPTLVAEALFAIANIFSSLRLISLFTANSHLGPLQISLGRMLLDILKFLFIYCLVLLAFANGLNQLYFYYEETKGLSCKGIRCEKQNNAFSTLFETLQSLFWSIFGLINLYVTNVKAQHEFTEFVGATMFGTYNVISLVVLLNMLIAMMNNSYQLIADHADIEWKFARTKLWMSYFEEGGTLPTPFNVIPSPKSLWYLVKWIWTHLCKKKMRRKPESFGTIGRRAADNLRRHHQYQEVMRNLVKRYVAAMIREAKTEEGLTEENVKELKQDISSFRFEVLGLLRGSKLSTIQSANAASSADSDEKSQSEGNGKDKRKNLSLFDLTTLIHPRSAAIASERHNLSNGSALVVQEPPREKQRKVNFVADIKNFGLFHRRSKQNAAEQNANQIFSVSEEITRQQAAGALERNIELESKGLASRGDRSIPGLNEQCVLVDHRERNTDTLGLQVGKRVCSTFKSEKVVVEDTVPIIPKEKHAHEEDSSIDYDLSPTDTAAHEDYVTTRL
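Assay system: HEK293 cells with stable TRPC4beta plus mu-opioid receptor expression. Dosing: single dose. Measured by: Fluo4 Ca2+ flux fluorescence. Also added: DAMGO in two steps, submaximal then maximal. Read-out: B score from integrated Fluo4 fluorescence ratio.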
TRPC4 PAM: positive allosteric modulators of TRPC4, primary screen, cell-based, mouse TRPC4beta, HEK293 mu-opioid, Fluo-4 calcium. DAMGO EC20, Fluo-4 Ca2+ flux; active compounds read high. B-score at 10 µM. 310,000 tested, 0.42% active;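 active means B-score of calcium response area above 5 SD of library B-scores, with initial fluorescence ratio within 5 SD of library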
TRPC4 agonist: activators of mouse TRPC4 channel, primary screen, Fluo4 calcium, HEK293 TRPC4beta/mu-opioid cells | Short transient receptor potential channel 4 (Mus musculus), Q9QUQ5 | Fluo4 calcium fluorescence; active compounds read high | B-score at 10 µM | 310,000 tested, 0.49% active | AID 2237, 2010;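 active means B-score above 5 SD of library B-scores, and initial fluorescence ratio not above library mean plus 5 SD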;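 further: positive B-score marks a calcium rise read as TRPC4 activation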
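Assay system: HEK293 stable line with TRPC4beta plus mu-opioid receptor; schedule: 45 min room-temperature Fluo4 loading, 110 s read; technique: kinetic Fluo4 calcium fluorescence; evaluation: integrated baseline-normalised fluorescence ratio, converted to per-well B score; controls: buffer (low) and maximal DAMGO (high)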
TRPC6 inhibitor: mouse TRPC6 channel inhibitors, primary screen, cell-based, HEK293, membrane potential dye; B-score at 10 µM; Short transient receptor potential channel 6 (Mus musculus), Q61143; 310,000 tested, 1.1% active; AID 2553, 2010; ACh-evoked depolarization; active compounds read low;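 active means B-score under library mean minus 3 SD, initial fluorescence not abnormally high, positive integrated signal ratio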;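 further: B-score derived from integrated fluorescence ratio over the kinetic read; more negative B-score means stronger inhibition of depolarization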
TRPC6 activator: mouse TRPC6 channel activators, primary screen, cell-based, HEK293, membrane potential dye | Short transient receptor potential channel 6 (Mus musculus), Q61143 | HEK293-TRPC6 membrane potential dye fluorescence; active compounds read high | B-score at 10 µM | 310,000 tested, 0.13% active | AID 2550, 2010;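 active means B-score of the integrated fluorescence ratio above library mean plus 3 SD, and starting fluorescence ratio within library mean plus 5 SD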;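 further: higher score means more depolarization so channel activation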
A number is an active result. Most compounds without a hit are left out; they make up all but 2.3% or so of the library.

Screening CC(C)(C)Cc1nc2ccccc2n1CCc1ccccc1 returned TRPC4 inh -7, TRPC4 PAM inactive, TRPC4 agonist inactive, TRPC6 inhibitor inactive and TRPC6 activator inactive.
`Cc1cc(NC(=O)C(C)Oc2ccccc2)no1` (stereo not given) gave TRPC4 inh inactive, TRPC4 PAM inactive, TRPC4 agonist inactive, TRPC6 inhibitor inactive and TRPC6 activator inactive.
`CC(NC(=O)C1CC1)C(c1cccs1)N1CCN(c2ccccc2)CC1` (stereo not given) gave TRPC4 inh inactive, TRPC4 PAM inactive, TRPC4 agonist 44, TRPC6 inhibitor inactive and TRPC6 activator inactive.
For N=c1sccn1CC(=O)Nc1cc(S(=O)(=O)N2CCCC2)ccc1Cl the results were TRPC4 inh inactive, TRPC4 PAM inactive, TRPC4 agonist inactive, TRPC6 inhibitor inactive and TRPC6 activator inactive.
`COc1cccc(CN2CCN(C3CCN(c4ccccc4F)CC3)CC2CCO)c1` (stereo not given) gave TRPC4 inh -5, TRPC4 PAM inactive, TRPC4 agonist inactive, TRPC6 inhibitor inactive and TRPC6 activator inactive.
Screening O=C(O)c1cccc(-c2ccc(/C=N/Nc3ccc([N+](=O)[O-])cc3)o2)c1 returned TRPC4 inh inactive, TRPC4 PAM inactive, TRPC4 agonist inactive, TRPC6 inhibitor inactive and TRPC6 activator inactive.
Screening CCOC(=O)C1(CCOc2ccccc2)CCN(Cc2cccn2-c2cccnc2)CC1 returned TRPC4 inh inactive, TRPC4 PAM inactive, TRPC4 agonist 116, TRPC6 inhibitor inactive and TRPC6 activator inactive.
For O=C(NCCNC(=O)c1cccc(O)c1)c1cccc(O)c1 the results were TRPC4 inh inactive, TRPC4 PAM inactive, TRPC4 agonist inactive, TRPC6 inhibitor inactive and TRPC6 activator inactive.
Cc1ccc(-c2nc(NCCN(C)C)c3ccccc3n2)cc1 was read as TRPC4 inh inactive, TRPC4 PAM inactive, TRPC4 agonist inactive, TRPC6 inhibitor inactive and TRPC6 activator inactive.
Screening COc1ccc(CSCCN)cc1Cl returned TRPC4 inh inactive, TRPC4 PAM inactive, TRPC4 agonist 103, TRPC6 inhibitor inactive and TRPC6 activator inactive.
For C#CCNC(=O)C1=C[C@H](c2csc3ccccc23)C[C@H](OCc2ccc(CO)cc2)O1 the results were TRPC4 inh inactive, TRPC4 PAM inactive, TRPC4 agonist 52, TRPC6 inhibitor inactive and TRPC6 activator inactive.
Screening CSCC[C@H](NC(=O)N1CCn2c1nc1ccccc12)C(=O)NCc1ccc(F)cc1 returned TRPC4 inh inactive, TRPC4 PAM 20, TRPC4 agonist inactive, TRPC6 inhibitor inactive and TRPC6 activator inactive.
`CC(C)C(=O)NC(C)C(c1cccs1)N1CCN(c2ccccc2)CC1` (stereo not given) gave TRPC4 inh inactive, TRPC4 PAM inactive, TRPC4 agonist 53, TRPC6 inhibitor inactive and TRPC6 activator inactive.
`CCOC(=O)COc1c(OC)cc(Cl)cc1C1NC(=O)NC(C)=C1C(C)=O` (stereo not given) gave TRPC4 inh inactive, TRPC4 PAM inactive, TRPC4 agonist inactive, TRPC6 inhibitor inactive and TRPC6 activator inactive.
`CCOC(=O)CN1C(=O)N[C@@H](c2cccc(F)c2)C(C(=O)OC)=C1C` gave TRPC4 inh inactive, TRPC4 PAM inactive, TRPC4 agonist inactive, TRPC6 inhibitor inactive and TRPC6 activator inactive.
`N=c1n(Cc2ccc(Cl)cc2)c2ccccc2n1CC(O)COc1ccccc1` (stereo not given) gave TRPC4 inh inactive, TRPC4 PAM inactive, TRPC4 agonist 86, TRPC6 inhibitor inactive and TRPC6 activator inactive.
`Cc1cccc(C(=O)NC(=S)NNC(=O)Cc2ccccc2)c1` gave TRPC4 inh inactive, TRPC4 PAM inactive, TRPC4 agonist 219, TRPC6 inhibitor inactive and TRPC6 activator inactive.
OCC1(CCCc2ccccc2)CCN(Cc2ccc(F)cc2)CC1 was read as TRPC4 inh inactive, TRPC4 PAM inactive, TRPC4 agonist inactive, TRPC6 inhibitor inactive and TRPC6 activator inactive.
For O=C(Nc1cccc2ccccc12)NC1CCCCC1O (stereo not given) the results were TRPC4 inh inactive, TRPC4 PAM inactive, TRPC4 agonist inactive, TRPC6 inhibitor inactive and TRPC6 activator inactive.
For COc1cc(OC)c2c(-c3ccccc3)cc(=O)oc2c1C(CCN1CCN(c2ccccc2)CC1)c1ccc(N(C)C)cc1 (stereo not given) the results were TRPC4 inh inactive, TRPC4 PAM inactive, TRPC4 agonist inactive, TRPC6 inhibitor inactive and TRPC6 activator inactive.
O=C(CN1CCN(S(=O)(=O)c2cc(Cl)ccc2Cl)CC1)Nc1ccc2c(c1)OCCO2 was read as TRPC4 inh inactive, TRPC4 PAM inactive, TRPC4 agonist 57, TRPC6 inhibitor -5.6 and TRPC6 activator inactive.
For CCOC(=O)c1c(Cc2ccccc2)c[nH]c1C the results were TRPC4 inh inactive, TRPC4 PAM inactive, TRPC4 agonist inactive, TRPC6 inhibitor inactive and TRPC6 activator inactive.
`O=C(Nc1ncc([N+](=O)[O-])s1)c1cccc([N+](=O)[O-])c1` gave TRPC4 inh inactive, TRPC4 PAM inactive, TRPC4 agonist inactive, TRPC6 inhibitor inactive and TRPC6 activator inactive.
CCNC(C(=O)c1c[nH]c2c(CC)cccc12)c1ccccc1 (stereo not given) was read as TRPC4 inh inactive, TRPC4 PAM inactive, TRPC4 agonist inactive, TRPC6 inhibitor inactive and TRPC6 activator inactive.
For O=C(COC(=O)C1CCN(/C=C/C(=O)C(F)(F)F)CC1)Nc1cccc(F)c1 the results were TRPC4 inh inactive, TRPC4 PAM inactive, TRPC4 agonist inactive, TRPC6 inhibitor inactive and TRPC6 activator inactive.
`C#CCOCCOCCOCCNc1nc(N2CCN(C(=O)C([C@@H](C)CC)n3cc(C(N)COC(=O)C(F)(F)F)nn3)CC2)nc(N2CCN(C(=O)[C@H](Cc3cc4ccccc4[nH]3)n3cc(C(N)CO)nn3)CC2)n1` (stereo not given in full) gave TRPC4 inh -6, TRPC4 PAM inactive, TRPC4 agonist 57, TRPC6 inhibitor inactive and TRPC6 activator inactive.
`COc1ccccc1/C=C\C(=O)NCC(=O)N/N=C(/C)c1cccc([N+](=O)[O-])c1` gave TRPC4 inh inactive, TRPC4 PAM inactive, TRPC4 agonist inactive, TRPC6 inhibitor inactive and TRPC6 activator inactive.
`CCN1CC2=C(OC(N)=C(C#N)C2c2cccs2)/C(=C/c2cccs2)C1` (stereo not given) gave TRPC4 inh inactive, TRPC4 PAM 12, TRPC4 agonist inactive, TRPC6 inhibitor inactive and TRPC6 activator inactive.
Screening Cc1ccc(C2c3c(C)nn(-c4ccc([N+](=O)[O-])cc4)c3N=C3C(=O)Nc4ccccc4N32)cc1 (stereo not given) returned TRPC4 inh inactive, TRPC4 PAM inactive, TRPC4 agonist inactive, TRPC6 inhibitor -5.28 and TRPC6 activator inactive.
CC(OC(=O)Cc1n[nH]c(=O)c2ccccc12)C(=O)Nc1cccc([N+](=O)[O-])c1 (stereo not given) was read as TRPC4 inh inactive, TRPC4 PAM 11, TRPC4 agonist inactive, TRPC6 inhibitor inactive and TRPC6 activator inactive.
